Each block holds one compound with its values, some of them ahead of it.
Columns and labels:
[1] = Partition coefficient (logP); assay type: physicochemical; conditions: octanol/water
Summary of the method: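 log P calculated with XLOGP 2.0, not measured.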

[2] = Protective index as the ratio of TD50 to ED50 (from the clonic phase of the audiogenic seizures).; conditions: for selectivity ratio: read-out: PI
Summary of the method: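 Ratio of rotarod TD50 to ED50 from the clonic phase of audiogenic seizures in DBA/2 mice, both after ip dosing.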

[3] = Toxicity assessed by Rotarod test (locomotor deficit) in mice.; assay type: organism-based; conditions: mouse, in vivo
Summary of the method: (§1)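 Male Swiss mice (20–26 g), groups of 10, trained on a 3-cm rotarod at 8 rpm. Tested 30 min after ip dosing; impairment defined as failure to stay on for 2 min. TD50 by Litchfield–Wilcoxon, at least 32 animals, 95% confidence limits.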

[4] = Anticonvulsant activity against audiogenic seizures in DBA/2 mice in tonic phase; assay type: functional; conditions: Mus musculus
Summary of the method: (§2)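 DBA/2 mice (8–12 g, 22–25 days), groups of 10, given ip doses of 3.3–200 µmol/kg in 50% DMSO/50% saline. Auditory stimulation 30 min later after 60 s habituation under a dome. Incidence of each seizure phase scored. ED50 by Litchfield–Wilcoxon, at least 32 animals, 95% confidence limits.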

[5] = species on record: Mus musculus; assay: Anticonvulsant activity against audiogenic seizures in DBA/2 mice in clonic phase.; assay type: functional; summary of the method: as §2
[6] = species on record: Rattus norvegicus; assay: Percentage reduction of ATPA evoked currents at a concentration of 100 uM in cerebellar neurons
[7] = species on record: Rattus norvegicus; assay: Percentage reduction of KA (kainate) evoked currents at a concentration of 100 uM in cerebellar neurons
[8] = Percentage reduction of ATPA evoked currents at a concentration of 100 uM in cerebellar neurons; assay type: functional
Summary of the method: (§3)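 Whole-cell voltage clamp of rat cerebellar granule neurons cultured 7 days (7–8-day-old Sprague–Dawley pups; Ara-C 10 µM from 24 h). External solution pH 7.4. KA or ATPA and test agent all applied at 100 µM by Y-tube, DMSO final below 1%. Mean ± SE of at least 10 cells.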

[9] = Percentage reduction of KA (kainate) evoked currents at a concentration of 100 uM in cerebellar neurons; assay type: functional; summary of the method: as §3
[10] = Locomotion assessed by Rotarod test in mice; assay type: organism-based; conditions: mouse, in vivo; summary of the method: as §1
[11] = Protective index as the ratio of TD50 value to that of ED50 value (from the clonic phase of the audiogenic seizures).; assay type: functional
Summary of the method: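 PI = TD50/ED50. TD50 from rotarod (3 cm, 8 rpm; failure to stay on for 2 min) in male Swiss mice 30 min after ip dosing; ED50 from clonic phase of audiogenic seizures in DBA/2 mice 30 min after ip dosing (50% DMSO/saline). Both by Litchfield–Wilcoxon, ≥32 animals each.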

[12] = test system: Mus musculus; assay: Anticonvulsant activity against audiogenic seizures in DBA/2 mice in clonic phase after 60 min intraperitoneal administration (95% confidence limit in parentheses)**indicates p<0.01; assay type: functional; conditions: ip, 1 h
Summary of the method: (§4)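 DBA/2 mice (8–12 g, 22–25 days old), genetically sound-susceptible, groups of 10. Dosed ip (0.1 mL/10 g) as fresh solution in 50% DMSO/50% saline, doses 3.3-200 μmol/kg; auditory stimulation after 60 s habituation under dome, at 30 min (time-course: 15–120 min post-dose).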

[13] = species on record: Rattus norvegicus; assay: Percentage reduction of ATPA evoked currents at a concentration of 100 uM in cerebellar neurons; remark: listed apart in the source
[14] = test system: Mus musculus; assay: Anticonvulsant activity against audiogenic seizures in DBA/2 mice in clonic phase after 90 min intraperitoneal administration (95% confidence limit in parentheses)*indicates p<0.05; assay type: functional; conditions: ip, 1.5 h
Summary of the method: (§5)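 Time course: DBA/2 mice (8–12 g, 22–25 days) dosed ip in 50% DMSO/50% saline and challenged with sound 15 to 120 min after dosing. Clonic phase scored; ED50 in µmol/kg by Litchfield–Wilcoxon with 95% confidence limits. Between-compound differences at each time by Litchfield–Wilcoxon (*p<0.05, **p<0.01).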

[15] = test system: Mus musculus; assay: Anticonvulsant activity against audiogenic seizures in DBA/2 mice in clonic phase after 120 min intraperitoneal administration (95% confidence limit in parentheses); assay type: functional; conditions: ip, 2 h; summary of the method: as §5
[16] = test system: Mus musculus; assay: Anticonvulsant activity against KA induced seizures in DBA/2 mice at a dose of 32 mg/kg at CD97 after intraperitoneal administration (95% confidence limits); assay type: functional; conditions: ip
[17] = test system: Mus musculus; assay: Anticonvulsant activity against AMPA induced seizures in DBA/2 mice after intracerebro ventricular administration at the CD97 for tonus (11.7 nmol) (95% confidence limits); assay type: functional; conditions: central
[18] = species on record: Mus musculus; assay: Anticonvulsant activity against audiogenic seizures in DBA/2 mice in tonic phase (95% confidence limit in parentheses); assay type: functional; summary of the method: as §4
[19] = species on record: Rattus norvegicus; assay: Percentage reduction of KA (kainate) evoked currents at a concentration of 100 uM in cerebellar neurons; remark: listed apart in the source
[20] = test system: Mus musculus; assay: Anticonvulsant activity against AMPA induced seizures in DBA/2 mice after intracerebro ventricular administration at the CD97 for clonus (9.7 nmol) (95% confidence limits); assay type: functional; conditions: central
[21] = species on record: Mus musculus; assay: Anticonvulsant activity against MES induced seizures in swiss mice in tonic phase (95% confidence limits); assay type: functional
Summary of the method: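 Swiss mice dosed ip in 50% DMSO/50% saline, then shocked via ear-clip electrodes (50 mA, 20 ms pulse width, 35 Hz, 400 ms). Protection defined as abolition of tonic hindlimb extension. Four to five doses, 8–10 mice each; ED50 by Litchfield–Wilcoxon with 95% confidence limits.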

[22] = test system: Mus musculus; assay: Anticonvulsant activity against audiogenic seizures in DBA/2 mice in clonic phase after 15 min intraperitoneal administration (95% confidence limit in parentheses); assay type: functional; conditions: ip, 0.25 h; summary of the method: as §5
[23] = species on record: Mus musculus; assay: Anticonvulsant activity against PTZ induced seizures in swiss mice in clonic phase (95% confidence limits); assay type: functional
[24] = test system: Mus musculus; assay: Anticonvulsant activity against audiogenic seizures in DBA/2 mice in clonic phase after 45 min intraperitoneal administration (95% confidence limit in parentheses)**indicates p<0.01; assay type: functional; conditions: ip, 0.75 h; summary of the method: as §4
[25] = test system: Mus musculus; assay: Anticonvulsant activity against audiogenic seizures in DBA/2 mice in clonic phase after 30 min intraperitoneal administration (95% confidence limit in parentheses)**indicates p<0.01; assay type: functional; conditions: ip, 0.5 h; summary of the method: as §4

logP ([1]; read-out: logP): 2.77
SMILES: CCCNC(=O)N1N=C(c2ccc(N)cc2)c2cc3c(cc2CC1=O)OCO3
selectivity ratio [2]: 2.6
TD50 [3]: 182 µmol/kg

logP ([1]; read-out: logP): 3.24
SMILES: CCCNC(=O)N/N=C(\c1ccc(N)cc1)c1cc2c(cc1CC(=O)OC)OCO2
selectivity ratio [2]: 3.1
TD50 [3]: 177 µmol/kg
ED50 [4]: 42.8 µmol/kg
ED50 [5]: 57.1 µmol/kg

logP ([1]; read-out: logP): 2.99
SMILES: CNC(=O)N/N=C(\c1ccc(N)cc1)c1cc2c(cc1CC(=O)OC)OCO2 (stereo in doubt; 29)
selectivity ratio [2]: 3.7
TD50 [3]: 38.6 µmol/kg
ED50 [4]: 9.51 µmol/kg
ED50 [5]: 10.4 µmol/kg

logP ([1]; read-out: logP): 3.34
SMILES: CCCCNC(=O)N1N=C(c2ccc(N)cc2)c2cc3c(cc2CC1=O)OCO3
selectivity ratio [2]: 2.8
TD50 [3]: 108 µmol/kg

logP ([1]; read-out: logP): 3.81
SMILES: CCCCNC(=O)N/N=C(\c1ccc(N)cc1)c1cc2c(cc1CC(=O)OC)OCO2
selectivity ratio [2]: 2.9
TD50 [3]: 188 µmol/kg
ED50 [4]: 38.2 µmol/kg
ED50 [5]: 65 µmol/kg

logP ([1]; read-out: logP): 3.67
SMILES: CCCOC(=O)Cc1cc2c(cc1/C(=N/NC(=O)NCC)c1ccc(N)cc1)OCO2
selectivity ratio [2]: 3.4
TD50 [3]: 187 µmol/kg
ED50 [4]: 40.3 µmol/kg
ED50 [5]: 55.5 µmol/kg

logP ([1]; read-out: logP): 2.89
SMILES: CCNC(=O)N/N=C(\c1ccc(N)cc1)c1cc2c(cc1CC(=O)OC)OCO2
selectivity ratio [2]: 3.7
TD50 [3]: 113 µmol/kg
ED50 [4]: 32.8 µmol/kg
ED50 [5]: 30.3 µmol/kg

logP ([1]; read-out: logP): 2.89
SMILES: CCOC(=O)Cc1cc2c(cc1/C(=N/NC(=O)NC)c1ccc(N)cc1)OCO2
selectivity ratio [2]: 3.3
TD50 [3]: 95.1 µmol/kg
ED50 [4]: 10.9 µmol/kg
ED50 [5]: 28.8 µmol/kg

logP ([1]; read-out: logP): 1.82
SMILES: CNC(=O)NC(=O)Cc1cc2c(cc1C(=O)c1ccc(N)cc1)OCO2
selectivity ratio [2]: 3.4
TD50 [3]: 134 µmol/kg
ED50 [4]: 28.9 µmol/kg
ED50 [5]: 39.5 µmol/kg

logP ([1]; read-out: logP): 2.68
SMILES: COC(=O)Cc1cc2c(cc1Cc1ccc(N)cc1)OCO2
selectivity ratio [2]: 3.1
TD50 [3]: 169 µmol/kg
ED50 [4]: 47.7 µmol/kg
ED50 [5]: 54.3 µmol/kg

logP ([1]; read-out: logP): 1.99
SMILES: CNC(=O)N1N=C(c2ccc(N)cc2)c2cc3c(cc2CC1=O)OCO3
TD50 [10]: 48.6 µmol/kg
PI [11]: 3.9
Reduction [6]: 50%

logP [1]: 2.46
SMILES: CNC(=O)N/N=C(\c1ccc(N)cc1)c1cc2c(cc1CC(=O)OC)OCO2 (stereo in doubt; 10)
ED50 [12]: 10.2 µmol/kg
Reduction [13]: 75%
TD50 [10]: 28.3 µmol/kg
ED50 [14]: 25.5 µmol/kg
ED50 [15]: 36.8 µmol/kg
PI [2]: 3.6
ED50 [16]: 16.6 µmol/kg
ED50 [17]: 8.9 µmol/kg
ED50 [18]: 4.62 µmol/kg
Reduction [19]: 60%
ED50 [20]: 13.9 µmol/kg
ED50 [21]: 15.7 µmol/kg
ED50 [22]: 24.1 µmol/kg
ED50 [23]: 14.7 µmol/kg
ED50 [24]: 7.75 µmol/kg
ED50 [25]: 7.87 µmol/kg

The remaining lines, values behind:

SMILES: Nc1ccc(C2=NNC(=O)Cc3cc4c(cc32)OCO4)cc1
logP ([1]; read-out: logP): 2.58
selectivity ratio [2]: 6.3
Reduction [6]: 94%

SMILES: CCCCOC(=O)Cc1cc2c(cc1/C(=N/NC(=O)NCC)c1ccc(N)cc1)OCO2
logP ([1]; read-out: logP): 4.24
selectivity ratio [2]: 2.2
TD50 [3]: 117 µmol/kg
ED50 [4]: 38.7 µmol/kg
ED50 [5]: 53.1 µmol/kg

SMILES: CCNC(=O)N/N=C(\c1ccc(N)cc1)c1cc2c(cc1CC(=O)OCC)OCO2
logP ([1]; read-out: logP): 3.31
selectivity ratio [2]: 2.7
TD50 [3]: 227 µmol/kg
ED50 [4]: 60.8 µmol/kg
ED50 [5]: 84.4 µmol/kg

SMILES: CCCCOC(=O)Cc1cc2c(cc1/C(=N/NC(=O)NC)c1ccc(N)cc1)OCO2
logP ([1]; read-out: logP): 3.81
selectivity ratio [2]: 2.7
TD50 [3]: 179 µmol/kg
ED50 [4]: 39.8 µmol/kg
ED50 [5]: 66.2 µmol/kg

SMILES: CC1=NN=C(c2ccc(N)cc2)c2cc3c(cc2C1)OCO3 [GYKI-52466]
logP ([1]; read-out: logP): 3.51
selectivity ratio [2]: 2.1
Reduction [6]: 45%
Reduction [7]: 47%

SMILES: CNC(=O)NC(=O)Cc1cc2c(cc1Cc1ccc(N)cc1)OCO2
logP ([1]; read-out: logP): 2.23
Reduction [8]: 32%
Reduction [9]: 54%
selectivity ratio [2]: 3.6
TD50 [3]: 33.3 µmol/kg
ED50 [4]: 7.65 µmol/kg
ED50 [5]: 9.28 µmol/kg

SMILES: CCNC(=O)N1N=C(c2ccc(N)cc2)c2cc3c(cc2CC1=O)OCO3
logP ([1]; read-out: logP): 2.41
selectivity ratio [2]: 3.8
TD50 [3]: 134 µmol/kg

SMILES: CNC(=O)NC(=O)Cc1ccc2c(c1)OCO2
logP ([1]; read-out: logP): 1.09
selectivity ratio [2]: 2.5
TD50 [3]: 219 µmol/kg
ED50 [4]: 74.4 µmol/kg
ED50 [5]: 87.8 µmol/kg

SMILES: CCCOC(=O)Cc1cc2c(cc1/C(=N/NC(=O)NC)c1ccc(N)cc1)OCO2
logP ([1]; read-out: logP): 3.24
selectivity ratio [2]: 3.8
TD50 [3]: 68.5 µmol/kg
ED50 [4]: 8.93 µmol/kg
ED50 [5]: 18 µmol/kg

From ChEMBL document CHEMBL1135822, “Novel potent AMPA/kainate receptor antagonists: synthesis and anticonvulsant activity of a series of 2-[(4-alkylsemicarbazono)-(4-amino-phenyl)methyl]-4,5-methylenedioxyphenylacetic acid alkyl esters” (J Med Chem, 2002)
